Measured values from ChEMBL document CHEMBL1157793, “Synthesis and antitumor activity of 1,5-disubstituted 1,2,4-triazoles as cis-restricted combretastatin analogues” (J Med Chem, 2010).

What was measured:
[1] = system: Jurkat; assay: Antiproliferative activity against human Jurkat cells after 72 hrs by MTT assay; assay type: functional, cell-based
Procedure, shortened: (§1)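 Cells seeded at 8×10^3 per well (Jurkat, HL-60, K562 in RPMI-1640; MCF7, A549, HeLa in DMEM; all with 10% FBS, penicillin/streptomycin), incubated 18 h at 37 °C, 5% CO2, then exposed to compound at varying concentrations in complete medium for 72 h.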

[2] = system: K562; assay: Antiproliferative activity against human K562 cells after 72 hrs by MTT assay; assay type: functional, cell-based; settings: K562, 72 h; procedure, shortened: as §1
[3] = system: HeLa; assay: Antiproliferative activity against human HeLa cells after 72 hrs by MTT assay; assay type: functional, cell-based
[4] = system: MCF7; assay: Antiproliferative activity against human MCF7 cells after 72 hrs by MTT assay; assay type: functional, cell-based; settings: MCF7, 72 h
[5] = system: A549; assay: Antiproliferative activity against human A549 cells after 72 hrs by MTT assay; assay type: functional, cell-based; settings: A549, 72 h
[6] = system: HL-60; assay: Antiproliferative activity against human HL60 cells after 72 hrs by MTT assay; assay type: functional, cell-based; settings: HL-60, 72 h
[7] = species: Bos taurus; assay: Displacement of [3H]colchicine from bovine tubulin at 1 uM
Procedure, shortened: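 [3H]Colchicine binding inhibition measured with reaction mixtures of 1 µM tubulin, 5 µM [3H]colchicine and 1 µM test compound.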

[8] = Inhibition of bovine brain tubulin polymerization after 20 mins by turbidimetry; design: species or system Bos taurus
Procedure, shortened: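 Bovine brain tubulin (10 µM) preincubated with varying compound concentrations in glutamate buffer at 30 °C, chilled to 0 °C, 0.4 mM GTP added, then warmed to 30 °C in spectrophotometer; assembly followed by turbidity at 350 nm.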

IC50 [1] | IC50 [2] | IC50 [3] | IC50 [4] | IC50 [5] | IC50 [6] | Activity [7] | IC50 [8] | Structure (SMILES)
> 10 µM | > 10 µM | > 10 µM | > 10 µM | > 10 µM | > 10 µM |  |  | COc1cc(-c2ncnn2-c2ccc(N)cc2)cc(OC)c1OC
> 10 µM | > 10 µM | > 10 µM | > 10 µM | > 10 µM | > 10 µM |  |  | COc1ccccc1-c1ncnn1-c1cc(OC)c(OC)c(OC)c1
> 10 µM | > 10 µM | > 10 µM | > 10 µM | > 10 µM | > 10 µM |  |  | COc1cccc(-c2ncnn2-c2cc(OC)c(OC)c(OC)c2)c1
> 10 µM | > 10 µM | > 10 µM | > 10 µM | > 10 µM | > 10 µM |  |  | COc1cc(-c2ncnn2-c2ccc(Cl)cc2Cl)cc(OC)c1OC
> 10 µM | > 10 µM | > 10 µM | > 10 µM | > 10 µM | > 10 µM |  |  | COc1cc(-n2ncnc2-c2ccc(Cl)cc2)cc(OC)c1OC
0.05 µM | 0.34 µM | 0.15 µM | 0.39 µM | 0.8 µM | 0.5 µM | 38% | 3.6 µM | COc1cc(-n2ncnc2-c2ccc(SC)cc2)cc(OC)c1OC
> 10 µM | > 10 µM | > 10 µM | > 10 µM | > 10 µM | > 10 µM |  |  | CCOc1ccccc1-c1ncnn1-c1cc(OC)c(OC)c(OC)c1
> 10 µM | > 10 µM | > 10 µM | > 10 µM | > 10 µM | > 10 µM |  |  | CCOc1cccc(-c2ncnn2-c2cc(OC)c(OC)c(OC)c2)c1
> 10 µM | > 10 µM | > 10 µM | > 10 µM | > 10 µM | > 10 µM |  |  | COc1cc(-n2ncnc2-c2ccc(Cl)c(Cl)c2)cc(OC)c1OC
> 10 µM | > 10 µM | > 10 µM | > 10 µM | > 10 µM | > 10 µM |  |  | COc1cc(-c2ncnn2-c2ccc(Cl)cc2)cc(OC)c1OC
> 10 µM | > 10 µM | > 10 µM | > 10 µM | > 10 µM | > 10 µM |  |  | COc1cc(-n2ncnc2-c2ccc(F)cc2)cc(OC)c1OC
0.65 µM | 0.8 µM | 0.6 µM | 0.61 µM | > 10 µM | 0.7 µM | 37% | 5.1 µM | COc1cc(-n2ncnc2-c2ccc(OC(C)C)cc2)cc(OC)c1OC
0.05 µM | 0.95 µM | 0.28 µM | 0.36 µM | 0.52 µM | 0.12 µM | 55% | 2.3 µM | COc1ccc(-c2ncnn2-c2cc(OC)c(OC)c(OC)c2)cc1
0.3 µM | > 10 µM | 0.25 µM | 0.54 µM | 1.1 µM | 0.09 µM | 33% | 3.9 µM | COc1cc(-n2ncnc2-c2ccc(C)cc2)cc(OC)c1OC
> 10 µM | > 10 µM | > 10 µM | > 10 µM | > 10 µM | > 10 µM |  |  | COc1cc(-n2ncnc2-c2ccc(OC(F)(F)F)cc2)cc(OC)c1OC
> 10 µM | > 10 µM | > 10 µM | > 10 µM | > 10 µM | > 10 µM |  |  | COc1cc(-n2ncnc2-c2cccc(F)c2)cc(OC)c1OC
> 10 µM | > 10 µM | > 10 µM | > 10 µM | > 10 µM | > 10 µM |  |  | COc1cc(-c2ncnn2-c2ccc(Cl)c(Cl)c2)cc(OC)c1OC
> 10 µM | > 10 µM | > 10 µM | > 10 µM | > 10 µM | > 10 µM |  |  | COc1cc(-c2ncnn2-c2ccc(F)cc2)cc(OC)c1OC
> 10 µM | > 10 µM | > 10 µM | > 10 µM | > 10 µM | > 10 µM |  |  | COc1cc(-n2ncnc2-c2ccccc2)cc(OC)c1OC
0.093 µM | 3.6 µM | > 10 µM | 7.4 µM | > 10 µM | 6.2 µM |  | 16 µM | COc1ccc(-n2ncnc2-c2cc(OC)c(OC)c(OC)c2)cc1
> 10 µM | > 10 µM | > 10 µM | > 10 µM | > 10 µM | > 10 µM |  |  | COc1cc(-c2ncnn2-c2cccc([N+](=O)[O-])c2)cc(OC)c1OC
> 10 µM | > 10 µM | > 10 µM | > 10 µM | > 10 µM | > 10 µM |  |  | COc1cc(-c2ncnn2-c2ccc([N+](=O)[O-])cc2)cc(OC)c1OC
> 10 µM | > 10 µM | > 10 µM | > 10 µM | > 10 µM | > 10 µM |  |  | COc1cc(-n2ncnc2-c2cccc([N+](=O)[O-])c2)cc(OC)c1OC
> 10 µM | > 10 µM | > 10 µM | > 10 µM | > 10 µM | > 10 µM |  |  | COc1cc(-n2ncnc2-c2cccc(Cl)c2)cc(OC)c1OC
> 10 µM | > 10 µM | > 10 µM | > 10 µM | > 10 µM | > 10 µM |  |  | COc1cc(-c2ncnn2-c2cccc(F)c2)cc(OC)c1OC
> 10 µM | > 10 µM | > 10 µM | > 10 µM | > 10 µM | > 10 µM |  |  | COc1cc(-c2ncnn2-c2cccc(N)c2)cc(OC)c1OC
> 10 µM | > 10 µM | > 10 µM | > 10 µM | > 10 µM | > 10 µM |  |  | COc1cc(-c2ncnn2-c2ccccc2)cc(OC)c1OC

Structure (SMILES) | IC50 [1] | IC50 [2] | IC50 [3] | IC50 [4] | IC50 [5] | IC50 [6] | Activity [7] | IC50 [8]
COc1ccc(/C=C\c2cc(OC)c(OC)c(OC)c2)cc1O [COMBRETASTATIN A4] | 0.005 µM | 0.005 µM |  |  |  |  | 87% | 
